Assay results collected from several papers.
PIK3CD: Phosphatidylinositol 4,5-bisphosphate 3-kinase catalytic subunit delta isoform (PIK3CD, Homo sapiens, UniProt O00329)
COQ8A: Atypical kinase COQ8A, mitochondrial (COQ8A, Homo sapiens, UniProt Q8NI60)
NR3C2: Mineralocorticoid receptor (NR3C2, Homo sapiens, UniProt P08235)
NTSR1: Neurotensin receptor type 1 (NTSR1, Homo sapiens, UniProt P30989)

CC(C)(C)OC(=O)N1CCN(Cc2ccn(Cc3ccc(Cl)cc3)c(=O)c2O)CC1  IC50 (Lysine-specific demethylase 4E (KDM4E, Homo sapiens, UniProt B2RXH2); enzyme activity, inhibitor, AlphaScreen): 6180 nM
COc1cc2ncnc(Nc3ccc4c(c3)/C(=C/c3ccccc3)C(=O)N4C)c2cc1OC  IC50 (PIK3CD; enzyme activity, inhibitor, ADP detection): 277 nM
CC1(C)CCC(CN2CCN(c3ccc(C(=O)NS(=O)(=O)c4ccc(NCC5CCOCC5)c([N+](=O)[O-])c4)c(Oc4cnc5[nH]ccc5c4)c3)CC2)=C(c2ccc(Cl)cc2)C1  IC50 (COQ8A; ligand displacement, TR-FRET): 6110 nM
CC(C)Oc1ccc(S(=O)(=O)c2ccc(Oc3cc(OCC(N)=O)c(C(=O)C(Cl)Cl)cc3[N+](=O)[O-])cc2)cc1  IC50 ([Pyruvate dehydrogenase (acetyl-transferring)] kinase isozyme 1, mitochondrial (PDK1, Homo sapiens, UniProt Q15118); enzyme activity, inhibitor, ATP luminescence): 140 nM
CCc1ccc(NC(=O)CSc2nc(-c3ccc(C)cc3)nc3c2Cc2c(CO)cnc(C)c2O3)cc1  IC50 (COQ8A; ligand displacement, TR-FRET): 8630 nM
C[C@]12C[C@H](O)[C@H]3[C@@H](CCC4=CC(=O)CC[C@@]43C)[C@@H]1CC[C@@H]2C(=O)CO  EC50 (NR3C2; reporter gene, agonist, luciferase): 11.3 nM
NC(=O)c1ncc(N2CCCCC2)nc1Nc1ccc(C2CCN(C[C@H]3CCN(c4ccc5c(c4)C(=O)N(C4CCC(=O)NC4=O)C5=O)C3)CC2)cc1 (stereo partly shown)  Kd (Tyrosine-protein kinase BTK (BTK, Homo sapiens, UniProt Q06187, L528W); binding, SPR): 88 nM
C[C@]12CCC(=O)C=C1CC[C@@H]1[C@@H]2[C@@H](O)C[C@@]2(C=O)[C@H]1CC[C@]2(O)C(=O)CO  EC50 (NR3C2; reporter gene, agonist, luciferase): 19.6 nM
COc1cc2ncnc(Nc3ccc4c(c3)/C(=C/c3cccc(Cl)c3)C(=O)N4C)c2cc1OC  IC50 (PIK3CD; enzyme activity, inhibitor, ADP detection): 628 nM
Cc1ccc2c(=O)cc(C(=O)Nc3c(C(=O)c4ccc(F)cc4)oc4ccccc34)oc2c1C  IC50 (COQ8A; ligand displacement, TR-FRET): 9680 nM
Cc1nc(Nc2ccc3c(c2)/C(=C/c2ccccc2C)C(=O)N3)c2ccccc2n1  IC50 (PIK3CD; enzyme activity, inhibitor, ADP detection): 126 nM
COc1ccccc1C1CCN(c2nc(C3(F)CC3)nc3ccc(N(C)CCN4CCOCC4)cc23)CC1  EC50 (NTSR1; β-arrestin recruitment, agonist): 7460 nM
Cc1nc(Nc2ccc3c(c2)CC(=O)N3)c2ccccc2n1  IC50 (PIK3CD; enzyme activity, inhibitor, ADP detection): 397 nM
Nc1ncnc2c1ncn2[C@@H]1O[C@H](COP(=O)(O)OP(=O)(O)OP(=O)(O)O)[C@@H](O)[C@H]1O  EC50 (P2X purinoceptor 3 (P2rx3, Rattus norvegicus, UniProt P49654); ion current, agonist, patch clamp): 271 nM
COc1ccccc1C1CCN(c2nc(C3(C)CCCC3)nc3ccc(N(C)CCO)cc23)CC1  EC50 (NTSR1; β-arrestin recruitment, agonist): 40200 nM
O=C(Nc1nc2n(n1)C(c1ccc(F)cc1)C=C(c1ccccc1)N2)c1cccc([N+](=O)[O-])c1 (stereo not shown)  IC50 (COQ8A; ligand displacement, TR-FRET): 3850 nM
COc1cc2ncnc(N(C)c3ccc4c(c3)/C(=C/c3ccccc3)C(=O)N4C)c2cc1OC (mixture of isomers)  IC50 (PIK3CD; enzyme activity, inhibitor, ADP detection): 416 nM
C=C[C@@]1(C)CC(=O)[C@]2(O)[C@@]3(C)[C@@H](O)CCC(C)(C)[C@@H]3[C@H](O)[C@H](OC(C)=O)[C@@]2(C)O1  EC50 (Adenylate cyclase type 5 (ADCY5, Homo sapiens, UniProt O95622); cAMP, agonist, TR-FRET): 10000 nM
COc1cc(/C=C/C(O)=C/C(=O)/C=C/c2ccc(O)cc2)ccc1O  Kd (Sarcoplasmic/endoplasmic reticulum calcium ATPase 1 (ATP2A1, Oryctolagus cuniculus, UniProt P04191); binding, fluorescence; pH 7.2): 8000 nM
